Experimental data published in ChEMBL document CHEMBL1131039, “Styrylquinoline derivatives: a new class of potent HIV-1 integrase inhibitors that block HIV-1 replication in CEM cells” (J Med Chem, 1998).

Legend:
[1] = tested on: CCRF-CEM; test: Antiviral activity was measured as IC25 by calculating amount of virus present in CEM cells by beta-galactosidase assay.; assay type: functional; conditions: Homo sapiens
Procedure, shortened: (§1)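 HIV-1 PLN4-3 (cell-free virus from CEM transfection) infection of CEM cells (RPMI-1640, 10% FCS), triplicate wells. Virus removed at 2 h, compounds in DMSO added in fresh medium at increasing concentrations. Supernatants taken at 72 h and used to infect HeLaCD4+-β-gal (P4) cells for 24 h. Lysate incubated with CPRG for 1 h, read at 570 nm. Average of three experiments.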

[2] = tested on: CCRF-CEM; test: Antiviral activity was measured as IC50 by calculating amount of virus present in CEM cells by beta-galactosidase assay.; assay type: functional, cell-based; conditions: Homo sapiens; procedure, shortened: as §1
[3] = tested on: CCRF-CEM; test: (§2) Cytotoxicity (TC90) was measured by MTT transformation assay; assay type: functional, Homo sapiens
[4] = tested on: CCRF-CEM; test: Toxicity was measured by MTT assay after 120 hours at 100 uM; assay type: functional, Homo sapiens
Procedure, shortened: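 Infected CEM cells exposed to compounds at 100 μM; viability assessed 120 h after infection by MTT transformation assay (formazan solubilized in SDS/HCl, absorbance at 570 nm).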

[5] = tested on: CCRF-CEM; test: Toxicity was measured by MTT assay after 72 hours at 100 uM; assay type: functional, Homo sapiens
Procedure, shortened: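 Infected CEM cells exposed to compounds (in DMSO) at 100 μM; viability after 72 h by MTT. MTT (7.5 mg/mL in phosphate buffer) added per well, 4 h at 37 °C under CO2. Formazan dissolved in 10% SDS, 10 mM HCl, absorbance at 570 nm. Average of three experiments.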

[6] = tested on: CCRF-CEM; test: Cytotoxicity (TC50) was measured by MTT transformation assay; assay type: functional; conditions: Homo sapiens, read-out: TC50 (the source's name)
[7] = tested on: CCRF-CEM; test: Antiviral activity was measured as IC90 by calculating amount of virus present in CEM cells by beta-galactosidase assay.; assay type: functional; conditions: Homo sapiens; procedure, shortened: as §1
[8] = tested on: Human immunodeficiency virus 1; test: Effect upon disintegration catalyzed by the deletion mutant; assay type: functional
[9] = target: T1, Human immunodeficiency virus type 1 integrase (Human immunodeficiency virus 1, UniProt Q7ZJM1); test: HIV integrase inhibitory potency was evaluated as IC50 on 3' processing of target DNA.
[10] = target: T1, Human immunodeficiency virus type 1 integrase; test: In vitro anti-HIV integrase activity against integration (strand transfer) of target plasmid.
[11] = target: T1, Human immunodeficiency virus type 1 integrase; test: In vitro anti-HIV integrase activity against 3' processing of target plasmid.
Procedure, shortened: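 Buffer: 20 mM Tris pH 7.2, 30 mM NaCl, 10% glycerol, 10 mM DTT, 0.01% NP40 and 10 mM MnCl2. Compounds were tested over a concentration range, and IC50 was taken for inhibition of 3'-processing.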

[12] = tested on: CCRF-CEM; test: as §2; assay type: functional; conditions: Homo sapiens
[13] = tested on: CCRF-CEM; test: Antiviral activity was measured as IC50 by calculating amount of virus present in CEM cells by P24 ELISA test; assay type: functional, cell-based; conditions: Homo sapiens
Procedure, shortened: (§3)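 Same CEM/HIV-1 PLN4-3 infection scheme: virus washed off after 2 h, compound in DMSO added in fresh medium, supernatants harvested 72 h post-infection. Viral load measured as virion-associated p24 antigen by ELISA in the culture supernatants.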

[14] = tested on: CCRF-CEM; test: Antiviral activity was measured as IC90 by calculating amount of virus present in CEM cells by P24 ELISA test; assay type: functional; conditions: Homo sapiens; procedure, shortened: as §3
[15] = tested on: CCRF-CEM; test: Antiviral activity was measured as IC50 by calculating amount of virus present in CEM cells by P4 infection; assay type: functional, cell-based; conditions: Homo sapiens; procedure, shortened: as §1
[16] = tested on: CCRF-CEM; test: Antiviral activity was measured as IC90 by calculating amount of virus present in CEM cells by P4 infection; assay type: functional; conditions: Homo sapiens; procedure, shortened: as §1

T1 sequence (Q7ZJM1 whole entry): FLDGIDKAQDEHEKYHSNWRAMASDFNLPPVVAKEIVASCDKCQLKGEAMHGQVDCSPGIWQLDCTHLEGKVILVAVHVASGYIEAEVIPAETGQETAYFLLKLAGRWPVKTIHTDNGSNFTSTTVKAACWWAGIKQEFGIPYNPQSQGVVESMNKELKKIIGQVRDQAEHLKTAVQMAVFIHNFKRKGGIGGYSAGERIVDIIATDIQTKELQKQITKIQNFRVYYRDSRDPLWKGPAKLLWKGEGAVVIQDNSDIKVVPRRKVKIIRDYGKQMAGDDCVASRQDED

Row | Compound | IC25 [1] [µM] | TC90 [3] [µM] | Toxicity [5] [%] | CC50 [6] [µM] | IC50 ([8]; Human immunodeficiency virus 1) [nM] | IC50 [9] [µM] | IC50 [10] [µM] | further results
1 | O=C(O)c1ccc2ccc(/C=C/c3ccc(O)cc3O)nc2c1O | 26.3 | >100 | 0 | > 100 | 2500 | 3.7 | 2.8 | IC50 [2]: 79.8 µM; Toxicity [4]: <10%; IC90 [7]: > 100 µM
2 | Oc1cccc2ccc(/C=C/c3ccc4cccc(O)c4n3)nc12 |  |  |  |  |  | > 100 |  | 
3 | Cc1ccc2cccc(O)c2n1 [8-HYDROXY QUINALDINE] |  |  |  |  |  |  | > 100 | IC50 [11]: > 100 µM
4 | Oc1ccc(/C=C/c2ccc3ccc(/C=C/c4ccc(O)c(O)c4)c(O)c3n2)cc1O |  |  |  |  |  | 2.2 | 3.4 | 
5 | CC(=O)Oc1ccc(/C=C/c2ccc3cccc(OC(C)=O)c3n2)cc1OC(C)=O |  |  |  |  |  | > 100 | > 100 | 
6 | O=C(O)c1ccc2ccc(/C=C/c3cc(O)c(O)c(O)c3)nc2c1O [listing 1 of 2 here] | 0.4 | 93.3 | 100 | 10.7 | 240 | 0.3 | 0.4 | IC50 [2]: 1.2 µM; IC90 [7]: 10.7 µM
7 | Cc1ccc2cccc(OC(=O)/C=C/c3ccc(O)c(O)c3)c2n1 |  |  |  |  |  | > 100 | > 100 | 
8 | Oc1ccc(/C=C/c2ccc3ccccc3n2)cc1O |  |  |  | 12.3 |  | > 100 |  | TC90 [12]: 100 µM
9 | O=[N+]([O-])c1cccc2ccc(/C=C/c3ccc(O)c(O)c3)nc12 |  |  |  |  |  | > 100 | > 100 | 
10 | CC(=O)Oc1cccc2ccc(/C=C/c3ccccc3)nc12 |  |  |  |  |  | > 100 | > 100 | 
11 | COc1ccc(/C=C/C(=O)Oc2cccc3ccc(C)nc23)cc1OC |  |  |  |  |  | > 100 | > 100 | 
12 | O=C(O)c1ccc2ccc(/C=C/c3cc(O)c(O)c(O)c3)nc2c1O [listing 2 of 2 here] |  |  |  |  |  | 0.26 |  | 
13 | O=C(O)c1cc(/C=C/c2ccc3ccc(C(=O)O)c(O)c3n2)ccc1O | 20.9 | >100 | 0 | > 100 | 600 | 2.7 | 0.6 | IC50 [2]: 62 µM; Toxicity [4]: 0%; IC90 [7]: > 100 µM
14 | O=C([O-])c1ccc2ccc(/C=C/c3ccc(O)c(O)c3)nc2c1O.[Na+] |  | >100 | 0 | > 100 | 700 | 0.8 |  | IC50 [13]: 20 µM; IC90 [14]: > 100 µM
15 | Oc1cccc2ccc(/C=C/c3ccccc3)nc12 |  |  |  | 50.1 |  | > 100 | > 100 | TC90 [12]: > 100 µM
16 | Oc1ccc(/C=C/c2ccc3cccc(O)c3n2)cc1O | 1.2 | 71 | 99 | 8.1 | 2500 | 7.4 | 2.4 | IC50 [2]: 3.6 µM
17 | Cc1ccc2ccc(C(=O)O)c(O)c2n1 | > 100 | >100 | 0 | > 100 |  | > 100 | 114 | IC50 [2]: > 100 µM; IC90 [7]: > 100 µM
18 | Nc1cccc2ccc(/C=C/c3ccc(O)c(O)c3)nc12 |  |  |  |  |  | > 100 | > 100 | 
19 | N#Cc1ccc2ccc(/C=C/c3ccc(O)c(O)c3)nc2c1O |  | 56.3 |  | 6.2 | 3600 | 3 |  | 
20 | O=C(O)c1ccc2ccc(/C=C/c3ccc(O)c(O)c3)nc2c1O | 0.46 | >100 | 0 |  |  | 2.4 | 1 | IC50 [15]: 1300 nM; Toxicity [4]: <10%; IC90 [16]: 12.3 µM; IC50 [8]: 900 nM
